From ChEMBL document CHEMBL1135477, “Antifungal agents. 10. New derivatives of 1-[(aryl)[4-aryl-1H-pyrrol-3-yl]methyl]-1H-imidazole, synthesis, anti-candida activity, and quantitative structure-analysis relationship studies” (J Med Chem, 2002)
≈ marks a conversion by molar mass, not a printed value.

How the values were obtained:
Format in all cases: functional
[1] = test system: Candida albicans; assay: In vitro antifungal activity against 40 strains at pH 5.8,(percent of resistant species at 256 ug/mL)
Outline: (§1)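 Broth serial-dilution test in Sabouraud broth at pH 7.2 or 5.8, against 40 fresh clinical C. albicans isolates from hospitalized patients. Inocula were 10³/mL, pre-grown 18 h at 37 °C in Sabouraud dextrose broth. Compound from a DMSO/water stock was twofold-diluted over 0.25–256 µg/mL. Visible growth was read at 24 h, 37 °C.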

[2] = test system: Candida; assay: Tested in vitro for antifungal activity against candida Spp (Candida glabrata, Candida krusei) at pH 7.2 (percent of resistant species at 256 ug/mL)
Outline: (§2)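 Broth serial-dilution test in Sabouraud broth at pH 7.2 or 5.8, against 3 fresh clinical non-albicans isolates (two C. glabrata, one C. krusei). Inocula were 10³/mL, pre-grown 18 h at 37 °C. Compound was twofold-diluted over 0.25–256 µg/mL and read at 24 h, 37 °C for visible growth.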

[3] = test system: Candida; assay: Tested In vitro for antifungal activity against candida Spp (Candida glabrata, Candida krusei) at pH 7.2
Outline: (§3)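 Inocula were 10³/mL, pre-grown 18 h at 37 °C. MIC is the lowest concentration with no visible growth versus a blank at 24 h, 37 °C. The mean MIC is ΣMICi over the strain number; MIC50/MIC90 are also reported.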

[4] = test system: Candida albicans; assay: In vitro antifungal activity against 40 strains at pH 7.2 minimum inhibitory concentration
Outline: (§4)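 Inocula were 10³/mL, pre-grown 18 h at 37 °C. MIC is the lowest concentration with no visible growth versus a DMSO/water blank at 24 h, 37 °C. The mean MIC is ΣMICi over the total strain number; MIC50/MIC90 cover 50%/90% of strains.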

[5] = test system: Candida; assay: In vitro antifungal activity against candida Spp (Candida glabrata, Candida krusei) at pH 5.8,(percent of resistant species at 256 ug/mL); outline: as §2
[6] = test system: Candida albicans; assay: In vitro antifungal activity against 40 strains at pH 7.2, (percent of resistant species at 256 ug/mL); outline: as §1
[7] = test system: Candida albicans; assay: Tested In vitro for antifungal activity at pH 5.8
[8] = test system: Candida; assay: Tested In vitro for antifungal activity against candida Spp (Candida glabrata, Candida krusei) at pH 5.8; outline: as §3
[9] = test system: Candida albicans; assay: In vitro antifungal activity against 40 strains at pH 7.2; outline: as §4
[10] = test system: Candida albicans; assay: In vitro antifungal activity against 40 strains of Candida albicans at pH 5.8
Outline: (§5)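 Broth serial-dilution MIC against 40 clinical C. albicans isolates from hospitalized patients, grown in Sabouraud broth at pH 7.2 or 5.8. Cells were pre-grown 18 h at 37 °C, inoculated at 10³/mL, and read at 24 h, 37 °C. Doubling dilutions ran 0.25–256 μg/mL from a DMSO/water solution. MIC was the lowest concentration with no visible growth against a DMSO/water blank.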

[11] = test system: Candida; assay: Tested in vitro for antifungal activity against Candida species. at pH 5.8; value ranges from 128 to >256
Outline: (§6)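 Fresh clinical isolates (two C. glabrata, one C. krusei) were pre-grown 18 h at 37 °C in Sabouraud dextrose broth. Broth double-dilution was run in Sabouraud broth at pH 5.8 or 7.2 over 0.25–256 µg/mL from a DMSO/water stock, with 10³/mL inoculum.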

[12] = test system: Candida albicans; assay: In vitro antifungal activity against 40 strains of Candida albicans at pH 7.2; (percent of resistant species at 256 ug/mL); outline: as §1
[13] = test system: Candida; assay: Tested In vitro for antifungal activity against Candida species. at pH 7.2; (percent of resistant species at 256 ug/mL); outline: as §2
[14] = test system: Candida albicans; assay: In vitro antifungal activity against 40 strains of Candida albicans at pH 5.8; (range is from 32 to 256); outline: as §5
[15] = test system: Candida albicans; assay: In vitro antifungal activity against 40 strains of Candida albicans at pH 5.8; (percent of resistant species at 256 ug/mL); outline: as §1
[16] = test system: Candida albicans; assay: In vitro antifungal activity against 40 strains of Candida albicans at pH 7.2; outline: as §5
[17] = test system: Candida albicans; assay: IIn vitro antifungal activity against 40 strains of Candida albicans at pH 7.2; minimum inhibitory concentration (range is from 16 to 256); outline: as §5
[18] = molecular target: Lanosterol 14-alpha demethylase (Candida albicans (strain SC5314 / ATCC MYA-2876) (Yeast), UniProt P10613); assay: Anticandida activity- (MIC90 compound) / (MIC90 bifonazole)
[19] = test system: Candida; assay: Tested in vitro for antifungal activity against Candida species. at pH 5.8 (percent of resistant species at 256 ug/mL); outline: as §2
[20] = test system: Candida; assay: Tested In vitro for antifungal activity against Candida species. at pH 7.2
Outline: (§7)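 Liquid serial-dilution MIC against 3 freshly isolated clinical Candida strains (two C. glabrata, one C. krusei) in Sabouraud broth at pH 7.2 or 5.8. Inoculum was 10³/mL after 18 h pre-culture at 37 °C, read at 24 h, 37 °C. Range was 0.25–256 μg/mL. Endpoint was no visible growth versus a DMSO/water blank.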

[21] = test system: Candida; assay: Tested in vitro for antifungal activity against Candida species. at pH 5.8; outline: as §7
[22] = test system: Candida; assay: Tested in vitro for antifungal activity against Candida species. at pH 5.8; range is from 4 to 16; outline: as §6
[23] = test system: Candida; assay: Tested In vitro for antifungal activity against Candida species. at pH 7.2; (range is from 8 to 128); outline: as §7
[24] = test system: Candida albicans; assay: In vitro antifungal activity against 40 strains of Candida albicans at pH 5.8; (range is from 1 to 32); outline: as §5
[25] = test system: Candida albicans; assay: In vitro antifungal activity against 40 strains of Candida albicans at pH 7.2; minimum inhibitory concentration (range is from 4 to 64); outline: as §5

Lanosterol 14-alpha demethylase, sequence (P10613 whole entry): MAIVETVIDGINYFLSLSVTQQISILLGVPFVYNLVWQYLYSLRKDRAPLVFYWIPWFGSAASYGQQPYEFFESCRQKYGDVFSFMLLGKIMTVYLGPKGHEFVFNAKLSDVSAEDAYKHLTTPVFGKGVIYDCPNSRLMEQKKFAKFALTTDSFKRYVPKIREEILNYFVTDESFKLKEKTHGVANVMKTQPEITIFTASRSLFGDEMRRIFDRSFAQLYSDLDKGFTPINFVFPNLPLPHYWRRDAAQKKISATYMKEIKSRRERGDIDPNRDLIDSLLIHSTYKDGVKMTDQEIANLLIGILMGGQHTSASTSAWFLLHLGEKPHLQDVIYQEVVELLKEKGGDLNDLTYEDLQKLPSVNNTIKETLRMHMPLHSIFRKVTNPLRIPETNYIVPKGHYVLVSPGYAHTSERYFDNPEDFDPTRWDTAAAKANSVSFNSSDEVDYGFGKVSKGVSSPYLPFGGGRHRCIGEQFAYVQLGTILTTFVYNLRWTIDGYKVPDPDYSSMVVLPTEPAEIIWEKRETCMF

SMILES	MIC [10]	MIC50 [10]	MIC90 [10]	Resistance [12]	Resistance [13]	Resistance [15]	MIC [16]	MIC50 [16]	MIC90 [16]	Ratio [18]	Resistance [19]	MIC [20]	MIC50 [20]	MIC90 [20]	MIC [21]	MIC50 [21]	MIC90 [21]	other results
CC(=O)N1CCN(c2ccc(OCC3COC(Cn4ccnc4)(c4ccc(Cl)cc4Cl)O3)cc2)CC1 (stereo not given) [KETOCONAZOLE]																		Resistance [1]: 0%; Resistance [2]: 0%; MIC [3]: 8.6 µg/mL (≈ 16.2 µM); MIC50 [3]: 8 µg/mL (≈ 15.1 µM); MIC90 [3]: 16 µg/mL (≈ 30.1 µM); Range [3]: 2 µg/mL; Range [4]: 2 µg/mL; Resistance [5]: 0%; Resistance [6]: 0%; MIC [7]: 6.35 µg/mL (≈ 11.9 µM); Range [7]: <0.25 µg/mL; MIC [8]: 6.53 µg/mL (≈ 12.3 µM); MIC50 [8]: 32 µg/mL (≈ 60.2 µM); MIC90 [8]: 128 µg/mL (≈ 241 µM); Range [8]: <0.25 µg/mL; MIC [9]: 9.26 µg/mL (≈ 17.4 µM); MIC50 [9]: 8 µg/mL (≈ 15.1 µM); MIC90 [9]: 32 µg/mL (≈ 60.2 µM)
Oc1ccc(-c2c[nH]cc2[C@@H](c2ccc(Cl)cc2Cl)n2ccnc2)cc1	150 µg/mL (≈ 390 µM)	32 µg/mL (≈ 83.3 µM)	128 µg/mL (≈ 333 µM)	0%	0%	26%	77.8 µg/mL (≈ 202 µM)	16 µg/mL (≈ 41.6 µM)	256 µg/mL (≈ 666 µM)	26	67%	256 µg/mL (≈ 666 µM)	256 µg/mL (≈ 666 µM)	256 µg/mL (≈ 666 µM)	128 µg/mL (≈ 333 µM)	> 256 µg/mL	> 256 µg/mL	Range [11]: >256 µg/mL; Range [14]: 256 µg/mL; Range [17]: 256 µg/mL; Range [20]: 256 µg/mL
CSc1ccc(-c2c[nH]cc2[C@H](c2ccc(Cl)cc2Cl)n2ccnc2)cc1	7 µg/mL (≈ 16.9 µM)	4 µg/mL (≈ 9.65 µM)	8 µg/mL (≈ 19.3 µM)	0%	0%	0%	9.14 µg/mL (≈ 22.1 µM)	4 µg/mL (≈ 9.65 µM)	8 µg/mL (≈ 19.3 µM)	3	0%	66.6 µg/mL (≈ 161 µM)	64 µg/mL (≈ 154 µM)	128 µg/mL (≈ 309 µM)	9.3 µg/mL (≈ 22.4 µM)	8 µg/mL (≈ 19.3 µM)	16 µg/mL (≈ 38.6 µM)	Range [22]: 16 µg/mL; Range [23]: 128 µg/mL; Range [24]: 32 µg/mL; Range [25]: 64 µg/mL
